Measured values published in ChEMBL document CHEMBL1629447, “Antitumor agents 286. Design, synthesis, and structure-activity relationships of 3'R,4'R-disubstituted-2',2'-dimethyldihydropyrano[2,3-f]chromone (DSP) analogues as potent chemosensitizers to overcome multidrug resistance” (2010).
Converted amounts (≈) assume the structure as drawn. The source made the active and inactive calls. No cut-off for these calls is given here.

Key:
[1] = system: KBVIN; test: Inhibition of Pgp-mediated multidrug resistance in human KBVIN cells assessed as chemosensitization activity measured by increase in vincristine-induced cytotoxicity at 1 ug/mL by SRB assay relative to untreated control; format: cell-based
[2] = Cytotoxicity in human KBVIN cells by SRB assay; format: functional
Summary of the method: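 Cellular protein read by sulforhodamine B staining, absorbance 562 nm. GI50 is the concentration giving 50% lower absorbance than untreated cells, taken from replicate dose-response curves.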

[3] = system: KBVIN; test: Inhibition of Pgp in human KBVIN cells assessed as facilitation of in calcein-AM accumulation by […]; format: cell-based
Summary of the method: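 KB-Vin (MDR) cells, 10,000 per well, adhered one day in medium with 5% FBS. Pre-exposed to test compound at several concentrations for 30 min at 37 °C, then given fresh medium with 1 μM calcein-AM plus compound for 30 min at 37 °C. Washed with cold PBS in low light, lysed in 20 mM Tris-HCl, fluorescence read Ex 494/Em 517 nm. Verapamil as inhibitor control; two or more independent experiments.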

Structure (SMILES)	fold change (FC) [1]	GI50 [2] [µg/mL]	inhibition [3]
CCc1cc(=O)c2ccc3c(c2o1)[C@@H](OC(=O)c1ccc(C(F)(F)F)cc1)[C@@H](OC(=O)c1ccc(C(F)(F)F)cc1)C(C)(C)O3	16.3	> 31.5	
CCc1cc(=O)c2ccc3c(c2o1)[C@@H](OC(=O)c1ccc(OC)cc1)[C@@H](OC(=O)c1ccc(OC)cc1)C(C)(C)O3	257	9 (≈ 16.1 µM)	Active
CCc1cc(=O)c2ccc3c(c2o1)[C@@H](OC(=O)c1cccc(C(F)(F)F)c1)[C@@H](OC(=O)c1cccc(C(F)(F)F)c1)C(C)(C)O3	< 12.2	> 31.5	
CCc1cc(=O)c2ccc3c(c2o1)[C@@H](OC(=O)CCc1ccccc1)[C@@H](OC(=O)CCc1ccccc1)C(C)(C)O3	106	10.1 (≈ 18.2 µM)	
CCc1ccc(C(=O)O[C@@H]2c3c(ccc4c(=O)cc(CC)oc34)OC(C)(C)[C@@H]2OC(=O)c2ccc(CC)cc2)cc1	20.3	> 13.6	
CCc1cc(=O)c2ccc3c(c2o1)[C@@H](OC(=O)c1ccc(C)cc1)[C@@H](OC(=O)c1ccc(C)cc1)C(C)(C)O3	349	20.6 (≈ 39.1 µM)	
CCc1cc(=O)c2ccc3c(c2o1)[C@@H](OC(=O)Cc1ccc(OC)cc1)[C@@H](OC(=O)Cc1ccc(OC)cc1)C(C)(C)O3	34.4	13.3 (≈ 22.7 µM)	
CCc1cc(=O)c2ccc3c(c2o1)[C@@H](OCc1ccccc1)[C@@H](OCc1ccccc1)C(C)(C)O3	40.7	> 15.7	
CCc1cc(=O)c2ccc3c(c2o1)[C@@H](OC(=O)N(CC)CC)[C@@H](OC(=O)N(CC)CC)C(C)(C)O3	116	> 20	
CCc1cc(=O)c2ccc3c(c2o1)[C@@H](OC(=O)c1ccc([N+](=O)[O-])cc1)[C@@H](OC(=O)c1ccc([N+](=O)[O-])cc1)C(C)(C)O3	203	> 34	
CCCCN(CCCC)C(=O)O[C@@H]1c2c(ccc3c(=O)cc(CC)oc23)OC(C)(C)[C@@H]1OC(=O)N(CCCC)CCCC	< 12.2	> 20	
CCc1cc(=O)c2ccc3c(c2o1)[C@@H](OC(=O)Cc1ccccc1)[C@@H](OC(=O)Cc1ccccc1)C(C)(C)O3	81.3	8.33 (≈ 15.8 µM)	
COc1ccc(CCN(C)CCCC(C#N)(c2ccc(OC)c(OC)c2)C(C)C)cc1OC (configuration not stated) [VERAPAMIL]	141	> 31.5	
CCc1cc(=O)c2ccc3c(c2o1)[C@@H](OC(=O)C1CCCCC1)[C@@H](OC(=O)C1CCCCC1)C(C)(C)O3	< 12.2	> 20	
CCc1cc(=O)c2ccc3c(c2o1)[C@@H](OC(=O)N1CCCC1)[C@@H](OC(=O)N1CCCC1)C(C)(C)O3	24.9	> 20	
CCc1cc(=O)c2ccc3c(c2o1)[C@@H](OC(=O)c1cccc(C#N)c1)[C@@H](OC(=O)c1cccc(C#N)c1)C(C)(C)O3	160	> 2.5	
CCc1cc(=O)c2ccc3c(c2o1)[C@@H](OC(=O)N1CCCCC1)[C@@H](OC(=O)N1CCCCC1)C(C)(C)O3	22.2	> 20	
CCc1cc(=O)c2ccc3c(c2o1)[C@@H](OC(=O)c1cccc(OC)c1)[C@@H](OC(=O)c1cccc(OC)c1)C(C)(C)O3	27.1	> 35.8	
CCc1cc(=O)c2ccc3c(c2o1)[C@@H](OC(=O)c1ccccc1C(F)(F)F)[C@@H](OC(=O)c1ccccc1C(F)(F)F)C(C)(C)O3	< 12.2	> 31.5	
CCc1cc(=O)c2ccc3c(c2o1)[C@@H](OC(=O)N(C)C)[C@@H](OC(=O)N(C)C)C(C)(C)O3	< 12.2	> 20	
CCc1cc(=O)c2ccc3c(c2o1)[C@@H](OC(=O)c1ccc(C#N)cc1)[C@@H](OC(=O)c1ccc(C#N)cc1)C(C)(C)O3	188	> 5.5	Active
CCc1cc(=O)c2ccc3c(c2o1)[C@@H](OC(=O)/C=C/c1ccccc1)[C@@H](OC(=O)/C=C/c1ccccc1)C(C)(C)O3	222	9.44 (≈ 17.1 µM)	
CCc1cc(=O)c2ccc3c(c2o1)[C@@H](OC(=O)c1ccccc1OC)[C@@H](OC(=O)c1ccccc1OC)C(C)(C)O3	28.1	> 31.5	
CCc1cc(=O)c2ccc3c(c2o1)[C@@H](OC(=O)/C=C/c1ccc(OC)cc1)[C@@H](OC(=O)/C=C/c1ccc(OC)cc1)C(C)(C)O3	287	> 36.4	
CCc1cc(=O)c2ccc3c(c2o1)[C@@H](OC(=O)c1ccccc1)[C@@H](OC(=O)c1ccccc1)C(C)(C)O3	< 12.2	8.79 (≈ 17.6 µM)	
